Reference: ChEMBL document CHEMBL1154814, “Synthesis and antimicrobial activities of 3-O-alkyl analogues of (+)-catechin: improvement of stability and proposed action mechanism” (Eur J Med Chem, 2010)
Values after ≈ are worked out from the molar mass of the structure shown.

Tests used:
[1] = Drug uptake assessed as incorporation into egg phosphatidylcholine liposome by HPLC; type: ADME; conditions: artificial membrane
How it was run: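 Egg PC liposomes were diluted 10-fold in PBS, untrapped glucose was removed by centrifugation, and lipid was adjusted to 1 mg/mL. Compound in ethanol was added to final 50 µM with 10% ethanol. Percent incorporated into bilayers was derived from HPLC peak integration of compound left in solution.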

Micrococcus luteus = assay: Antibacterial activity against Micrococcus luteus ATCC 10240 after 24 hrs by NCCLS method; type: functional; conditions: ATCC 10240, 24 h
How it was run: (§1)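 Agar dilution on Mueller Hinton agar. Overnight cultures on soybean casein digest agar at 37 °C were adjusted to 0.5 McFarland, then diluted 10-fold to 1.2 × 10^7 CFU/mL. 10 µL of each culture was spotted, incubated at 35 °C for 24 h. MIC taken as the lowest concentration preventing growth. Triplicates.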

Clavispora lusitaniae = assay: Antifungal activity against Candida lusitaniae ATCC 42720 after 24 to 72 hrs by NCCLS method; type: functional
How it was run: (§2)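 Yeasts were grown overnight on Sabouraud dextrose agar at 35 °C and adjusted in saline to 0.5 McFarland (1.0–5.0 × 10^6 cells/mL). This stock was diluted 1:100 then 1:20 to 5.0 × 10^2–2.5 × 10^3 cells/mL. Tubes were incubated at 35 °C for 48 h in ambient air. MIC taken as the lowest concentration preventing growth. Triplicates.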

Candida albicans = assay: Antifungal activity against Candida albicans ATCC 10231 after 24 to 72 hrs by NCCLS method; type: functional; how it was run: as §2
Bacillus subtilis = assay: Antibacterial activity against Bacillus subtilis ATCC 6633 after 24 hrs by NCCLS method; type: functional; conditions: ATCC 6633, 24 h; how it was run: as §1
Candida tropicalis = assay: Antifungal activity against Candida tropicalis IFO 10241 after 24 to 72 hrs by NCCLS method; type: functional; how it was run: as §2
Proteus mirabilis = assay: Antibacterial activity against Proteus mirabilis ATCC 27853 after 24 hrs by NCCLS method; type: functional; how it was run: as §1
[2] = system: Staphylococcus epidermidis; assay: Antibacterial activity against Staphylococcus epidermidis ATCC 0155 after 24 hrs by NCCLS method; type: functional; conditions: ATCC 0155, 24 h; how it was run: as §1
Enterococcus faecalis = assay: Antibacterial activity against Enterococcus faecalis ATCC 29212 after 24 hrs by NCCLS method; type: functional; conditions: ATCC 29212, 24 h; how it was run: as §1
Escherichia coli [3] = assay: Antibacterial activity against Escherichia coli ATCC 10536 after 24 hrs by NCCLS method; type: functional; conditions: ATCC 10536, 24 h; how it was run: as §1
Staphylococcus aureus = assay: Antibacterial activity against Staphylococcus aureus ATCC 25923 after 24 hrs by NCCLS method; type: functional; conditions: ATCC 25923, 24 h; how it was run: as §1
Klebsiella pneumoniae = assay: Antibacterial activity against Klebsiella pneumoniae ATCC 10031 after 24 hrs by NCCLS method; type: functional; conditions: ATCC 10031, 24 h; how it was run: as §1
Pichia kudriavzevii = assay: Antifungal activity against Candida krusei IFO 1664 after 24 to 72 hrs by NCCLS method; type: functional; how it was run: as §2
Escherichia coli [4] = assay: Antibacterial activity against Escherichia coli ATCC 25922 after 24 hrs by NCCLS method; type: functional; conditions: ATCC 25922, 24 h; how it was run: as §1
[5] = Chemical stability in PBS buffer at pH 7.4 assessed as compound remaining after 16 hrs by HPLC; type: physicochemical; conditions: read-out: Stability
How it was run: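 Compound at 200 µM in 1% DMSO / 50 mM PBS, pH 7.4, incubated at 37 °C without cells; pH was checked before and after. Samples went onto a C-18 HPLC column (35/65 CH3CN/H2O, 1 mL/min, column at 37 °C). Percent remaining was taken from peak integration against an internal standard at 254 nm.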

SMILES	Drug uptake [1]	MIC (Micrococcus luteus)	MIC (Clavispora lusitaniae)	MIC (Candida albicans)	MIC (Bacillus subtilis)	MIC (Candida tropicalis)	MIC (Proteus mirabilis)	MIC [2]	MIC (Enterococcus faecalis)	MIC (Escherichia coli [3])	MIC (Staphylococcus aureus)	MIC (Klebsiella pneumoniae)	MIC (Pichia kudriavzevii)	MIC (Escherichia coli [4])	remaining at 16 h [5]
Oc1cc(O)c2c(c1)O[C@H](c1cc(O)c(O)c(O)c1)[C@H](O)C2 [EPIGALLOCATECHIN]	–	> 128 µg/mL	> 128 µg/mL	> 128 µg/mL	> 128 µg/mL	> 128 µg/mL	> 128 µg/mL	> 128 µg/mL	> 128 µg/mL	> 128 µg/mL	> 128 µg/mL	> 128 µg/mL	> 128 µg/mL	> 128 µg/mL	–
COc1cc(CO[C@H]2Cc3c(O)cc(O)cc3O[C@@H]2c2ccc(O)c(O)c2)cc(OC)c1OC	–	16 µg/mL (≈ 34 µM)	64 µg/mL (≈ 136 µM)	64 µg/mL (≈ 136 µM)	32 µg/mL (≈ 68 µM)	128 µg/mL (≈ 272 µM)	–	32 µg/mL (≈ 68 µM)	64 µg/mL (≈ 136 µM)	64 µg/mL (≈ 136 µM)	32 µg/mL (≈ 68 µM)	128 µg/mL (≈ 272 µM)	128 µg/mL (≈ 272 µM)	> 128 µg/mL	–
O=C(O[C@@H]1Cc2c(O)cc(O)cc2O[C@@H]1c1cc(O)c(O)c(O)c1)c1cc(O)c(O)c(O)c1 [EPIGALOCATECHIN GALLATE]	Not Active	32 µg/mL (≈ 69.8 µM)	> 128 µg/mL	> 128 µg/mL	> 128 µg/mL	> 128 µg/mL	> 128 µg/mL	128 µg/mL (≈ 279 µM)	> 128 µg/mL	> 128 µg/mL	> 128 µg/mL	> 128 µg/mL	> 128 µg/mL	> 128 µg/mL	15%
O=C(O)c1cn(C2CC2)c2cc(N3CCNCC3)c(F)cc2c1=O [CIPROFLOXACIN]	–	< 0.06 µg/mL	–	–	< 0.06 µg/mL	–	0.125 µg/mL (≈ 0.377 µM)	0.25 µg/mL (≈ 0.754 µM)	0.5 µg/mL (≈ 1.51 µM)	–	0.25 µg/mL (≈ 0.754 µM)	< 0.06 µg/mL	–	–	–
NC[C@H]1O[C@H](O[C@H]2[C@H](O)[C@@H](O[C@H]3O[C@H](CO)[C@@H](O)[C@H](N)[C@H]3O)[C@H](N)C[C@@H]2N)[C@H](O)[C@@H](O)[C@@H]1O.O=S(=O)(O)O [KANAMYCIN SULFATE]	–	8 µg/mL	–	–	2 µg/mL	–	32 µg/mL	4 µg/mL	32 µg/mL	8 µg/mL	16 µg/mL	64 µg/mL	–	8 µg/mL	–
Oc1cc(O)c2c(c1)O[C@H](c1ccc(O)c(O)c1)[C@@H](OCc1ccccc1)C2	–	32 µg/mL (≈ 84.1 µM)	> 128 µg/mL	> 128 µg/mL	64 µg/mL (≈ 168 µM)	> 128 µg/mL	128 µg/mL (≈ 336 µM)	64 µg/mL (≈ 168 µM)	32 µg/mL (≈ 84.1 µM)	> 128 µg/mL	64 µg/mL (≈ 168 µM)	128 µg/mL (≈ 336 µM)	> 128 µg/mL	> 128 µg/mL	–
C[C@@H]1[C@H](O)[C@@H](C)/C=C/C=C/C=C/C=C/C=C/C=C/C=C/[C@H](O[C@@H]2O[C@H](C)[C@@H](O)[C@H](N)[C@@H]2O)C[C@@H]2O[C@](O)(C[C@@H](O)C[C@@H](O)[C@H](O)CC[C@@H](O)C[C@@H](O)CC(=O)O[C@H]1C)C[C@H](O)[C@H]2C(=O)O [AMPHOTERICIN B]	–	–	0.5 µg/mL (≈ 0.541 µM)	0.25 µg/mL (≈ 0.271 µM)	–	0.5 µg/mL (≈ 0.541 µM)	–	–	–	–	–	–	0.5 µg/mL (≈ 0.541 µM)	–	–
O=C(O[C@@H]1Cc2c(O)cc(O)cc2O[C@@H]1c1ccc(O)c(O)c1)c1cc(O)c(O)c(O)c1 [EPICATECHIN GALLATE]	–	> 128 µg/mL	> 128 µg/mL	> 128 µg/mL	> 128 µg/mL	> 128 µg/mL	> 128 µg/mL	> 128 µg/mL	> 128 µg/mL	> 128 µg/mL	> 128 µg/mL	> 128 µg/mL	> 128 µg/mL	> 128 µg/mL	–
Oc1cc(O)c2c(c1)O[C@H](c1ccc(O)c(O)c1)[C@@H](O)C2 [CIANIDANOL]	–	> 128 µg/mL	> 128 µg/mL	> 128 µg/mL	> 128 µg/mL	> 128 µg/mL	> 128 µg/mL	> 128 µg/mL	> 128 µg/mL	> 128 µg/mL	> 128 µg/mL	> 128 µg/mL	> 128 µg/mL	> 128 µg/mL	–
Oc1cc(O)c2c(c1)O[C@H](c1ccc(O)c(O)c1)[C@H](O)C2 [(-)-EPICATECHIN]	–	> 128 µg/mL	> 128 µg/mL	> 128 µg/mL	> 128 µg/mL	> 128 µg/mL	> 128 µg/mL	> 128 µg/mL	> 128 µg/mL	> 128 µg/mL	> 128 µg/mL	> 128 µg/mL	> 128 µg/mL	> 128 µg/mL	–
CCC(C)n1ncn(-c2ccc(N3CCN(c4ccc(OCC5COC(Cn6cncn6)(c6ccc(Cl)cc6Cl)O5)cc4)CC3)cc2)c1=O (configuration not stated) [ITRACONAZOLE]	–	–	0.125 µg/mL (≈ 0.177 µM)	0.06 µg/mL (≈ 0.085 µM)	–	0.06 µg/mL (≈ 0.085 µM)	–	–	–	–	–	–	0.25 µg/mL (≈ 0.354 µM)	–	–

Results, then the molecule that gave them:

Drug uptake [1]	MIC (Micrococcus luteus)	MIC (Clavispora lusitaniae)	MIC (Candida albicans)	MIC (Bacillus subtilis)	MIC (Candida tropicalis)	MIC (Proteus mirabilis)	MIC [2]	MIC (Enterococcus faecalis)	MIC (Escherichia coli [3])	MIC (Staphylococcus aureus)	MIC (Klebsiella pneumoniae)	MIC (Pichia kudriavzevii)	MIC (Escherichia coli [4])	remaining at 16 h [5]	SMILES
100%	–	–	–	–	–	–	–	–	–	–	–	–	–	–	CCCCCCCCO[C@H]1Cc2c(O)cc(O)cc2O[C@@H]1c1ccc(O)c(O)c1
100%	–	–	–	–	–	–	–	–	–	–	–	–	–	–	CCCCCCO[C@H]1Cc2c(O)cc(O)cc2O[C@@H]1c1ccc(O)c(O)c1
100%	–	–	–	–	–	–	–	–	–	–	–	–	–	–	CCCCCCCCCCCCO[C@H]1Cc2c(O)cc(O)cc2O[C@@H]1c1ccc(O)c(O)c1
–	–	–	–	–	–	–	–	–	–	–	–	–	–	75%	CCCCCCCCCC(=O)O[C@H]1Cc2c(O)cc(O)cc2O[C@@H]1c1ccc(O)c(O)c1
100%	–	–	–	–	–	–	–	–	–	–	–	–	–	–	CCCCCCCCCCCCCCO[C@H]1Cc2c(O)cc(O)cc2O[C@@H]1c1ccc(O)c(O)c1
100%	–	–	–	–	–	–	–	–	–	–	–	–	–	–	CCCCCCCCCCCCCCCCO[C@H]1Cc2c(O)cc(O)cc2O[C@@H]1c1ccc(O)c(O)c1
100%	–	–	–	–	–	–	–	–	–	–	–	–	–	> 90%	CCCCCCCCCCO[C@H]1Cc2c(O)cc(O)cc2O[C@@H]1c1ccc(O)c(O)c1
–	32 µg/mL (≈ 96.3 µM)	> 128 µg/mL	> 128 µg/mL	128 µg/mL (≈ 385 µM)	> 128 µg/mL	> 128 µg/mL	64 µg/mL (≈ 193 µM)	64 µg/mL (≈ 193 µM)	> 128 µg/mL	64 µg/mL (≈ 193 µM)	> 128 µg/mL	> 128 µg/mL	> 128 µg/mL	–	CCCO[C@H]1Cc2c(O)cc(O)cc2O[C@@H]1c1ccc(O)c(O)c1
